The nature of data set [1]: Drug metabolism in Sprague-Dawley rat liver S9 fraction assessed as 1-(2-(1-morpholinopropan-2-ylamino)benzo[d]thiazol-6-yl)-8-(pyridin-4-yl)-1H-imidazo[4,5-c][1,7]naphthyridin-4(5H)-one metabolite formation in presence of aldehyde oxidase inhibitor raloxifene at 10 uM. The note with it: s9, 10 µM. Format: ADME, subcellular. Put shortly: (§1)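 M1 formation was measured in liver S9 incubations with no NADPH added, in the presence of the aldehyde oxidase inhibitor raloxifene. The rat S9 fraction received 10 μM raloxifene. The human S9 fraction was tested at two raloxifene concentrations.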

A short description of data set [2]: Drug metabolism in human liver S9 fraction assessed as 1-(2-(1-morpholinopropan-2-ylamino)benzo[d]thiazol-6-yl)-8-(pyridin-4-yl)-1H-imidazo[4,5-c][1,7]naphthyridin-4(5H)-one metabolite formation in presence of aldehyde oxidase inhibitor raloxifene. Format: ADME, subcellular. Put shortly:
as §1

The target in data set [3] is T1, Mitogen-activated protein kinase kinase kinase 8 (Homo sapiens, UniProt P41279). The experiment in a line: Inhibition of human COT (66 to 395 residues) expressed in Sf21 cells using 5-Fluo-Ahx-AGAGSGQLIDSNleANSFVGTR-NH2 as substrate after 60 mins by caliper microfluidic mobility shift assay.
T1 sequence (P41279 whole entry, the tested form may be a part): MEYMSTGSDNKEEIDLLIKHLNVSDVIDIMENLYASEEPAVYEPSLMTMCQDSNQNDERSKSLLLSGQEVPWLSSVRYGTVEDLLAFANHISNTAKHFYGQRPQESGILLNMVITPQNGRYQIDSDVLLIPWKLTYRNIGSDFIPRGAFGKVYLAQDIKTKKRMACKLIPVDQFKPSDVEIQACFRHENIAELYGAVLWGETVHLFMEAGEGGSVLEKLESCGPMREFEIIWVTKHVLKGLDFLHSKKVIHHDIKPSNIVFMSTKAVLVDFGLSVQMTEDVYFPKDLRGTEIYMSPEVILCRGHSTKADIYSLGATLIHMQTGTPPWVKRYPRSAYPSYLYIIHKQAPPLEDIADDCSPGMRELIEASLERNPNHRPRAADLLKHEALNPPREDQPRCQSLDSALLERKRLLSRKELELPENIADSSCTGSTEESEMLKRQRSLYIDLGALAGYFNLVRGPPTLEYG
Data set [4] concerns the target T1, Mitogen-activated protein kinase kinase kinase 8. The experiment in a line: Inhibition of COT in LPS-stimulated human PBMC assessed as reduction in ERK1/2 phosphorylation incubated for 60 mins followed by LPS stimulation for 12 mins by flow cytometric analysis. The essentials: (§2)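 Primary human PBMCs were stimulated with LPS. Read-outs were pERK, TNFα release, or p65 phosphorylation, each reported as IC50.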
On the technique in general: In flow cytometry, cells or beads pass a laser one at a time.

For data set [5] the target is unchanged. Description: Inhibition of COT in LPS-stimulated human PBMC assessed as reduction in TNFalpha release incubated for 1 hr followed by stimulation with LPS for 4 hrs by HTRF assay. Put shortly:
as §2
Background: Time-resolved FRET reads energy transfer from a long-lived donor to a nearby acceptor.

Data set [6] can be described thus: Octanol-water partition coefficient, log P of the compound by shake-flask method. Format: physicochemical.
For data set [7], the target named is T1, Mitogen-activated protein kinase kinase kinase 8. The experiment in a line: Inhibition of COT in LPS-stimulated human whole blood assessed as reduction in TNFalpha release incubated for 30 mins followed by stimulation with LPS for 3 hrs by HTRF assay. Format: tissue-based. The essentials: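 Human whole blood was stimulated with LPS, and TNFα release was measured as IC50.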

Data set [8] in a line: Equilibrium solubility of the compound at pH 6.8 after 16 hrs by mass spectrometric analysis. It is filed as physicochemical. The note with it: buffer.
Data set [9] can be described thus: Equilibrium solubility of the compound at pH 4 after 16 hrs by mass spectrometric analysis. It is filed as physicochemical. The settings on record: buffer.
Data set [10] is described as follows: Protein binding in human plasma at 5 uM after 4 hrs by rapid equilibrium dialysis method. The settings on record: read-out: PPB (converted). Format: ADME, cell-free. In general terms: In equilibrium dialysis only unbound substance equilibrates across the membrane.
Data set [11] in a line: Half life in wild type Sprague-Dawley rat liver microsomes at 5 uM preincubated for 3 mins followed by NADPH addition measured after 1 hr by HPLC/MS analysis. Format: ADME.
The nature of data set [12]: Clearance in wild type Sprague-Dawley rat at 1 mg/kg, iv or 3 mg/kg, po. It is filed as ADME, organism-based. The note with it: in vivo. Put shortly:
(§3)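 Pharmacokinetics in male Sprague–Dawley rats, n = 3 per group, after i.v. and p.o. dosing. AUC and Cmax are reported dose-normalized.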

Data set [13] in a line: Clearance in beagle dog at 0.1 mg/kg, iv or 0.3 mg/kg, po fasted 12 hrs prior to compound administration via cassette dosing and fed 2 hrs post dose. It is filed as ADME, organism-based, Canis lupus familiaris. The settings on record: in vivo. The essentials: (§4)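 Pharmacokinetics in Beagle dogs, n = 3 per group, after i.v. and p.o. dosing. AUC and Cmax are reported dose-normalized.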

Data set [14] is described as follows: Terminal elimination half life in wild type Sprague-Dawley rat at 1 mg/kg, iv or 3 mg/kg, po. It is filed as ADME, organism-based. The note with it: in vivo, read-out: beta t1/2 (converted). Put shortly: (§5)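 Male wild-type Sprague–Dawley rats, n = 3 per group, housed under Swiss animal-welfare conditions (12 h light/dark, 22−24 °C). Each group received separate i.v. and oral doses, with plasma profiles used for PK parameters.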

A short description of data set [15]: Terminal elimination half life in beagle dog at 0.1 mg/kg, iv or 0.3 mg/kg, po fasted 12 hrs prior to compound administration via cassette dosing and fed 2 hrs post dose. It is filed as ADME, organism-based, Canis lupus familiaris. The settings on record: in vivo, read-out: beta t1/2 (converted). Put shortly:
(§6)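 Beagle dogs, n = 3 per group, dosed i.v. and orally. PK parameters were derived from blood/plasma profiles, with exposure values dose-normalized.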

A short description of data set [16]: Mean residence time in wild type Sprague-Dawley rat at 1 mg/kg, iv or 3 mg/kg, po. It is filed as ADME, organism-based. The settings on record: in vivo. Put shortly: as §3
Data set [17] in a line: Mean residence time in beagle dog at 0.1 mg/kg, iv or 0.3 mg/kg, po fasted 12 hrs prior to compound administration via cassette dosing and fed 2 hrs post dose. The note with it: in vivo. Format: ADME, organism-based, Canis lupus familiaris. Put shortly: as §4
A short description of data set [18]: Dose normalized AUC in wild type Sprague-Dawley rat at 1 mg/kg, iv. Format: ADME, organism-based. The settings on record: in vivo. The essentials:
as §3

The nature of data set [19]: Dose normalized AUC in beagle dog at 0.1 mg/kg, iv fasted 12 hrs prior to compound administration via cassette dosing and fed 2 hrs post dose. It is filed as ADME, organism-based, Canis lupus familiaris. The note with it: in vivo. The essentials:
as §4

Data set [20] can be described thus: Dose normalized AUC in wild type Sprague-Dawley rat at 3 mg/kg, po. Format: ADME, organism-based. The note with it: in vivo. The essentials:
as §3

The nature of data set [21]: Dose normalized AUC in beagle dog at 0.3 mg/kg, po fasted 12 hrs prior to compound administration via cassette dosing and fed 2 hrs post dose. Format: ADME, organism-based, Canis lupus familiaris. The settings on record: in vivo. Put shortly:
as §4

A short description of data set [22]: Dose normalized Cmax in wild type Sprague-Dawley rat at 1 mg/kg, iv or 3 mg/kg, po. It is filed as ADME, organism-based. The settings on record: in vivo. Put shortly: as §3
Data set [23] in a line: Dose normalized Cmax in beagle dog at 0.1 mg/kg, iv or 0.3 mg/kg, po fasted 12 hrs prior to compound administration via cassette dosing and fed 2 hrs post dose. Format: ADME, organism-based, Canis lupus familiaris. The settings on record: in vivo. Put shortly:
as §4

Data set [24] is described as follows: Tmax in wild type Sprague-Dawley rat at 1 mg/kg, iv or 3 mg/kg, po. The settings on record: in vivo. Format: ADME, organism-based. Put shortly:
as §5

Data set [25] can be described thus: Oral bioavailability in wild type Sprague-Dawley rat at 3 mg/kg. The note with it: in vivo. Format: ADME, organism-based. The essentials:
as §5

Data set [26] is described as follows: Oral bioavailability in beagle dog at 0.3 mg/kg fasted 12 hrs prior to compound administration via cassette dosing and fed 2 hrs post dose. It is filed as ADME, organism-based, Canis lupus familiaris. The settings on record: in vivo. The essentials:
as §6

A short description of data set [27]: Antiinflammatory activity in human PBMC assessed as inhibition of uric acid induced-IL-1beta formation stimulated with MSU crystals after 3 hrs in presence of ATP. Format: functional, cell-based.
Data set [28] in a line: Metabolic stability in bile-duct cannulated Sprague-Dawley rat assessed as parent compound remaining in liver at 3 mg/kg, iv measured over 8 hrs post dose. The note with it: read-out: Stability. It is filed as ADME, organism-based. Put shortly:
(§7)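 Bile-duct cannulated rats dosed in vivo. Parent and metabolites in each matrix were expressed as relative peak areas of the drug-related components detected, at the stated sampling time or collection period post dose.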

Data set [29] can be described thus: Metabolic stability in bile-duct cannulated Sprague-Dawley rat assessed as parent compound remaining in kidney at 3 mg/kg, iv measured over 8 hrs post dose. It is filed as ADME, organism-based. The settings on record: read-out: Stability. The essentials: as §7
A short description of data set [30]: Half life in beagle dog liver microsomes at 5 uM preincubated for 3 mins followed by NADPH addition measured after 1 hr by HPLC/MS analysis. Format: ADME, Canis lupus familiaris.
A further data set has as its system Canis familiaris. The experiment in a line: Antiinflammatory activity in MSU-induced beagle dog acute synovitis model assessed as prevention of inflammation-driven lameness at 15 mg/kg, administered once a week 3 hrs post MSU injection measured after 6 hrs post last dose. It is filed as functional, organism-based. The settings on record: Canis lupus familiaris. Put shortly: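 Lameness was induced in dogs by uric acid injection into the joint. Treatment was vehicle, test article at 5 or 15 mg/kg, or meloxicam 0.2 mg/kg. Vertical peak force of the affected limb was measured on a force plate while trotting. The read-out was the time after treatment for that force to recover to 60% of the value measured before lameness.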

Data set [31] is described as follows: AUC (0 to 10.5 hrs) in MSU-induced beagle dog acute synovitis model at 15 mg/kg. It is filed as ADME, organism-based, Canis lupus familiaris. On the set-up: time < 10.5 hr, dose 15 mg/kg. The settings on record: in vivo. The essentials:
(§8)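 Dog uric acid-induced acute synovitis model. Groups were vehicle, the test article at 5 or 15 mg/kg, and meloxicam at 0.2 mg/kg as positive control. Exposure is reported as AUC over 0–10.5 h.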

A short description of data set [32]: AUC (0 to 10.5 hrs) in MSU-induced beagle dog acute synovitis model at 5 mg/kg. It is filed as ADME, organism-based, Canis lupus familiaris. Set-up: time < 10.5 hr, dose 5 mg/kg. The note with it: in vivo. The essentials:
as §8

A short description of data set [33]: Half life in beagle dog liver S9 fraction at 1 uM in absence of NADPH by HPLC/MS analysis.
Data set [34] in a line: Half life in wild type Sprague-Dawley rat liver S9 fraction at 1 uM in absence of NADPH by HPLC/MS analysis.

This is an account of results in ChEMBL document CHEMBL3853320, “Discovery of Imidazoquinolines as a Novel Class of Potent, Selective, and in Vivo Efficacious Cancer Osaka Thyroid (COT) Kinase Inhibitors” (J Med Chem, 2016).

≈ marks a conversion by molar mass, not a printed value. Calls of active or inactive are those of the source. The rule behind the calls is not given here.

For orientation: IC50 means the concentration that gives 50% inhibition. One may read the logP as the decadic logarithm of the partition coefficient of the neutral form, usually between octanol and water. Read a high logP as a more lipophilic compound. The thermodynamic solubility is solubility found after equilibrating the solid with the medium. The term MRT denotes a mean duration of stay, worked out from the concentration-time curve. As usually defined, the Tmax is the time from dosing to the highest level. What is called bioavailability is dose-corrected exposure relative to a reference, in per cent. A higher bioavailability goes with much systemic uptake.

Turning to `O=C(c1ccc(OCCN2CCCCC2)cc1)c1c(-c2ccc(O)cc2)sc2cc(O)ccc12` [RALOXIFENE], the Drug metabolism result is “Metabolite_Detected” in data set [1] and “Metabolite_Notdetected” in data set [2].

`CC(CN1CCOCC1)Nc1ccc2cc(-n3cnc4cnc5cnc(-c6ccncc6)cc5c43)ccc2n1` (racemic): the concentration for half-maximal inhibition (IC50) in data set [3] stood at 6 nM; in data set [4], 60 nM; in [5], 60 nM; in [7], 200 nM; in [27], 200 nM. The same molecule gave a logP in data set [6] of 3.3. Also, the figures for the thermodynamic solubility at 16 h in data set [8] and in data set [9] were 136 µM (≈ 70.3 µg/mL) and > 1000 µM, respectively. Further, the fraction unbound at 4 h, 5 µM in data set [10] was 0.03. The half-life at 5 µM came out at 3 min in data set [11] and 0.167 h in data set [30]. Moreover, the clearance in data set [12] is 277 mL/min/kg; in [13], 25 mL/min/kg. The half-life is 2.1 h in data set [14] and 3.2 h in [15]. The mean residence time (MRT) in data set [16] is 1.2 h; in data set [17], 2.4 h. The AUC/dose in [18] was 119 nmol·h; in [19] it was 1570 nmol·h; in data set [20], 31 nmol·h; in data set [21], 957 nmol·h. Moreover, the results for the Cmax/dose in [22] and in [23] were 12 nM and 61 nM, respectively. In addition, the time of peak concentration (Tmax) in data set [24] was found to be 0.3 h. Besides, the bioavailability was found to be 26% in data set [25] and 61% in data set [26]. For the same molecule, the values for the remaining at 8 h in data set [28] and in [29] were 28% and 22%, respectively. For the same molecule, the outcome with Canis familiaris was Active. The AUC in [31] worked out at 4575 nmol·h; in data set [32], 2057 nmol·h. Further, the half-life at 1 µM is > 2 h in data set [33] and < 5 min in [34].
